Legend:
[1] = (§1) Hemolytic activity against human RBC at 150 uM incubated for 16 hrs by spectrophotometric analysis; type: ADME, cell-based, Erythrocyte; settings: human red blood cells (erythrocytes), read-out: Activity
Outline: (§2)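 Red blood cells were incubated with compound at 37 °C for 16 h, with 1% saponin as positive and PBS as negative control. Tubes were centrifuged at 2000 rpm for 3 min, and supernatant absorbance was read at 540 nm. Percent hemolysis was calculated relative to the saponin and PBS mean absorbances. Means were compared by ANOVA with Tukey test.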

[2] = Cytotoxicity against human WI26VA4 cells assessed as reduction in cell viability incubated for 48 hrs by MTT assay; type: cell-based
Plasmodium falciparum = test: Antimalarial activity against chloroquine-resistant Plasmodium falciparum W2 infected in human RBC assessed as reduction in HRP2 level by ELISA; type: functional, organism-based; settings: W2, Erythrocyte
[3] = Selectivity index, ratio of CC50 for human WI-26VA-4 cells to IC50 for chloroquine-resistant ring-stage Plasmodium falciparum W2 infected in human RBC; type: toxicity; settings: read-out: Ratio CC50/IC50
Plasmodium berghei [4] = test: Antimalarial activity against Plasmodium berghei NK65 infected in Swiss mouse assessed as parasitemia at 15 mg/kg, po administered for 4 days and measured on day 5 post infection by Giemsa staining based microscopic analysis (reference value: 100 %); type: functional; settings: time 4 day
Outline: (§3)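 Modified suppressive test in female Swiss mice infected with P. berghei NK65. Compounds were solubilized in 5% DMSO, diluted in water, and given by gavage. Parasitemia was read on Giemsa-stained blood smears on days 5 and 9 post-infection. Inhibition of parasite multiplication = [(A−B)/A]×100, where A is parasitemia of the water + 5% DMSO group.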

Plasmodium berghei [5] = test: Antimalarial activity against Plasmodium berghei NK65 infected in Swiss mouse assessed as parasitemia at 15 mg/kg, po administered for 4 days and measured on day 9 post infection by Giemsa staining based microscopic analysis (reference value: 100 %); type: functional; settings: time 4 day; outline: as §3
Erythrocyte = test: as §1; type: ADME, cell-based; settings: erythrocyte, 16 h, 150 µM; outline: as §2
Plasmodium berghei [6] = test: Antimalarial activity against Plasmodium berghei NK65 infected in Swiss mouse assessed as parasitemia at 10 mg/kg, po administered for 4 days and measured on day 5 post infection by Giemsa staining based microscopic analysis (reference value: 100 %); type: functional; settings: time 4 day; outline: as §3
Plasmodium berghei [7] = test: Antimalarial activity against Plasmodium berghei NK65 infected in Swiss mouse assessed as parasitemia at 10 mg/kg, po administered for 4 days and measured on day 9 post infection by Giemsa staining based microscopic analysis (reference value: 100 %); type: functional; settings: time 4 day; outline: as §3
Plasmodium berghei [8] = test: Antimalarial activity against Plasmodium berghei NK65 infected in Swiss mouse assessed as parasitemia at 25 mg/kg, po administered for 4 days and measured on day 5 post infection by Giemsa staining based microscopic analysis (reference value: 100 %); type: functional; settings: time 4 day; outline: as §3
Plasmodium berghei [9] = test: Antimalarial activity against Plasmodium berghei NK65 infected in Swiss mouse assessed as parasitemia at 25 mg/kg, po administered for 4 days and measured on day 9 post infection by Giemsa staining based microscopic analysis (reference value: 100 %); type: functional; settings: time 4 day; outline: as §3
Ferriprotoporphyrin IX [10] = test: Binding affinity to Fe(III)PPIX (unknown origin) assessed as reduction in hypochromism by UV-Vis spectrophotometric analysis relative to control; settings: concentration not given here
Outline: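 Soret band (402 nm) absorbance of Fe(III)PPIX in Tris pH 7.5/aqueous DMSO was followed while 0.3 mM compound was titrated in to saturation. The blank was treated the same way to subtract compound absorbance. Hypochromism was taken as the percentage reduction in absorption intensity. Run in triplicate.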

Ferriprotoporphyrin IX [11] = test: Binding affinity to Fe(III)PPIX (unknown origin) assessed as association constant by UV-Vis spectrophotometric analysis relative to control
Outline: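 UV-vis titration against Fe(III)PPIX at pH 7.5. Hemin stock was in DMSO and diluted in aqueous DMSO with 0.2 M Tris buffer pH 7.5. A 0.3 mM compound solution in the same solvent ratio was added in aliquots to 2 mL hemin solution. The blank received the same additions, and its absorbance was subtracted. A at 402 nm (Soret band) was fitted to a 1:1 complexation model by nonlinear least squares to give K. Run in triplicate.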

Plasmodium berghei [12] = test: Antimalarial activity against Plasmodium berghei NK65 infected in Swiss mouse assessed as parasitemia at 5 mg/kg, po administered for 4 days and measured on day 5 post infection by Giemsa staining based microscopic analysis (reference value: 100 %); type: functional; settings: time 4 day
Outline: (§4)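 Modified Peters 4-day suppressive test in female Swiss mice infected with P. berghei NK65. Dosing was by gavage, with compounds dissolved in 5% DMSO and diluted in water. Parasitemia was read on Giemsa-stained blood smears. Inhibition of parasite multiplication = [(A−B)/A]×100, where A is the water + 5% DMSO group and B the treated group; both are group mean parasitemias.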

Plasmodium berghei [13] = test: Antimalarial activity against Plasmodium berghei NK65 infected in Swiss mouse assessed as parasitemia at 5 mg/kg, po administered for 4 days and measured on day 9 post infection by Giemsa staining based microscopic analysis (reference value: 100 %); type: functional; settings: time 4 day; outline: as §4

| Structure (SMILES) | hemolysis at 16 h, 150 µM [1] [%] | CC50 at 48 h [2] [µM] | IC50 (Plasmodium falciparum) [µM] | selectivity ratio [3] | other results |
| --- | --- | --- | --- | --- | --- |
| Oc1cc(O)cc(/C=N/Nc2ccnc3cc(Cl)ccc23)c1 | < 10 | 12.9 | 0.625 | 20.6 | – |
| O=C(O)c1ccc(/C=N/CCNc2ccnc3cc(Cl)ccc23)cc1 | < 10 | > 28.3 | 0.145 | > 195 | Activity (Plasmodium berghei [4]): 72.64%; Activity (Plasmodium berghei [5]): 21.67% |
| Oc1ccccc1/C=N/CCNc1ccnc2cc(Cl)ccc12 | < 10 | 25.3 | 0.26 | 97.4 | – |
| Oc1ccc(/C=N/CCNc2ccnc3cc(Cl)ccc23)cc1 | < 10 | 130 | 0.162 | 802 | – |
| Oc1ccc(/C=N/Nc2ccnc3cc(Cl)ccc23)c(O)c1 | < 10 | 7.27 | 0.235 | 30.9 | – |
| COc1cc(/C=N/Nc2ccnc3cc(Cl)ccc23)ccc1O | < 10 | 10.8 | 0.235 | 45.8 | – |
| O=C(O)c1ccc(/C=N/Nc2ccnc3cc(Cl)ccc23)cc1 | < 10 | 82 | 0.335 | 245 | – |
| CC1(C)[C@@H](O[C@@H]2OC[C@H](O[C@@H]3OC[C@@H](O)[C@H](O)[C@H]3O)[C@H](O[C@H]3O[C@H](CO)[C@@H](O)[C@H](O)[C@H]3O)[C@H]2O[C@@H]2O[C@H](CO)[C@@H](O)[C@H](O)[C@H]2O[C@H]2O[C@H](CO)[C@@H](O)[C@H](O)[C@H]2O)CC[C@]2(C)[C@H]3CCC45OCC6(CC[C@@](C)(C=O)C[C@@H]64)[C@H](O)C[C@@]5(C)[C@]3(C)CC[C@@H]12 (some centres undefined) [SAPONIN] | – | – | – | – | Activity (Erythrocyte): Toxic |
| O=Cc1ccc(/C=N/CCNc2ccnc3cc(Cl)ccc23)cc1 | – | 138 | 0.16 | 861 | – |
| CCN(CC)CCCC(C)Nc1ccnc2cc(Cl)ccc12 (centres undefined) [CHLOROQUINE] | – | > 19.4 | – | – | Activity (Erythrocyte): Non-Toxic; Activity (Plasmodium berghei [6]): 94.04%; Activity (Plasmodium berghei [7]): 41.27% |
| Oc1ccc(/C=N/CCNc2ccnc3cc(Cl)ccc23)c(O)c1 | < 10 | 171 | 0.172 | 990 | Activity (Plasmodium berghei [4]): 71.15%; Activity (Plasmodium berghei [5]): 40.13%; Activity (Plasmodium berghei [8]): 93.7%; Activity (Plasmodium berghei [9]): 41.01%; inhibition (Ferriprotoporphyrin IX [10]): 50.4%; log K (Ferriprotoporphyrin IX [11]): 4.77 |
| C[C@@H]1CC[C@H]2[C@@H](C)C(=O)O[C@@H]3O[C@@]4(C)CC[C@@H]1[C@]32OO4 [ARTEMISININ] | – | – | – | – | Activity (Plasmodium berghei [12]): 94.9%; Activity (Plasmodium berghei [13]): 96.64% |
| Oc1cc(O)cc(/C=N/CCNc2ccnc3cc(Cl)ccc23)c1 | < 10 | 79.3 | 0.205 | 387 | – |

— ChEMBL document CHEMBL4732215, “In vitro and in vivo antiplasmodial activity of novel quinoline derivative compounds by molecular hybridization” (Eur J Med Chem, 2021)
